Converted amounts (≈) assume the structure as drawn.
How the values were obtained:
Format in all cases: functional
Candida albicans [1] = assay: In vitro antifungal activity against 40 strains of Candida albicans at pH 5.8; (percent of resistant species at 256 ug/mL)
In short: (§1)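 Broth serial-dilution test in Sabouraud broth at pH 7.2 or 5.8, against 40 fresh clinical C. albicans isolates from hospitalized patients. Inocula were 10³/mL, pre-grown 18 h at 37 °C in Sabouraud dextrose broth. Compound from a DMSO/water stock was twofold-diluted over 0.25–256 µg/mL. Visible growth was read at 24 h, 37 °C.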

Candida [2] = assay: Tested in vitro for antifungal activity against Candida species. at pH 5.8 (range is from 16 to 256)
In short: (§2)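 Liquid serial-dilution MIC against 3 freshly isolated clinical Candida strains (two C. glabrata, one C. krusei) in Sabouraud broth at pH 7.2 or 5.8. Inoculum was 10³/mL after 18 h pre-culture at 37 °C, read at 24 h, 37 °C. Range was 0.25–256 μg/mL. Endpoint was no visible growth versus a DMSO/water blank.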

Candida albicans [3] = assay: In vitro antifungal activity against 40 strains of Candida albicans at pH 7.2
In short: (§3)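 Broth serial-dilution MIC against 40 clinical C. albicans isolates from hospitalized patients, grown in Sabouraud broth at pH 7.2 or 5.8. Cells were pre-grown 18 h at 37 °C, inoculated at 10³/mL, and read at 24 h, 37 °C. Doubling dilutions ran 0.25–256 μg/mL from a DMSO/water solution. MIC was the lowest concentration with no visible growth against a DMSO/water blank.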

Candida [4] = assay: Tested In vitro for antifungal activity against Candida species. at pH 7.2; in short: as §2
Candida [5] = assay: Tested In vitro for antifungal activity against Candida species. at pH 7.2; (range is from 8 to 128); in short: as §2
Candida albicans [6] = assay: In vitro antifungal activity against 40 strains of Candida albicans at pH 7.2; minimum inhibitory concentration (range is from 2 to 256); in short: as §3
Candida albicans [7] = assay: In vitro antifungal activity against 40 strains of Candida albicans at pH 7.2; (percent of resistant species at 256 ug/mL); in short: as §1
Candida [8] = assay: Tested in vitro for antifungal activity against Candida species. at pH 5.8; in short: as §2
Candida [9] = assay: Tested In vitro for antifungal activity against Candida species. at pH 7.2; (percent of resistant species at 256 ug/mL)
In short: (§4)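 Broth serial-dilution test in Sabouraud broth at pH 7.2 or 5.8, against 3 fresh clinical non-albicans isolates (two C. glabrata, one C. krusei). Inocula were 10³/mL, pre-grown 18 h at 37 °C. Compound was twofold-diluted over 0.25–256 µg/mL and read at 24 h, 37 °C for visible growth.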

Candida [10] = assay: Tested in vitro for antifungal activity against Candida species. at pH 5.8 (percent of resistant species at 256 ug/mL); in short: as §4
Candida albicans [11] = assay: In vitro antifungal activity against 40 strains of Candida albicans at pH 5.8; (range is from 2 to 128); in short: as §3
[12] = biological target: Lanosterol 14-alpha demethylase (Candida albicans (strain SC5314 / ATCC MYA-2876) (Yeast), UniProt P10613); assay: Anticandida activity- (MIC90 compound) / (MIC90 bifonazole)
Candida albicans [13] = assay: In vitro antifungal activity against 40 strains of Candida albicans at pH 5.8; in short: as §3
Candida albicans [14] = assay: In vitro antifungal activity against Candida albicans (40 strains) at pH 7.2,(percent of resistant species at 256 ug/mL); in short: as §1
Candida [15] = assay: Tested in vitro for antifungal activity against Candida species. at pH 7.2
In short: (§5)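 Fresh clinical isolates (two C. glabrata, one C. krusei) were pre-grown 18 h at 37 °C in Sabouraud dextrose broth. Broth double-dilution was run in Sabouraud broth at pH 5.8 or 7.2 over 0.25–256 µg/mL from a DMSO/water stock, with 10³/mL inoculum.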

Candida [16] = assay: Tested in vitro for antifungal activity against Candida species. at pH 7.2 (value ranges from 0.5 to 8); in short: as §5
Candida [17] = assay: Tested in vitro for antifungal activity against Candida species. at pH 7.2 (percent of resistant species at 256 ug/mL); in short: as §4
Candida albicans [18] = assay: In vitro antifungal activity against Candida albicans (40 strains) at pH 7.2(value ranges from 0.5 to 32); in short: as §3
Candida albicans [19] = assay: In vitro antifungal activity against Candida albicans (40 strains) at pH 5.8,(percent of resistant species at 256 ug/mL); in short: as §1
Candida albicans [20] = assay: In vitro antifungal activity against Candida albicans (40 strains) at pH 7.2; in short: as §3
Candida albicans [21] = assay: Tested in vitro for antifungal activity against Candida albicans at pH 5.8 (range 1-8); in short: as §3
Candida [22] = assay: In vitro antifungal activity against 40 strains at pH 5.8,(percent of resistant species at 256 ug/mL); in short: as §1
Candida albicans [23] = assay: Tested in vitro for antifungal activity against Candida albicans at pH 5.8; in short: as §3
Candida [24] = assay: Tested in vitro for antifungal activity against Candida species. at pH 5.8; value ranges from 128 to >256; in short: as §5
Candida albicans [25] = assay: In vitro antifungal activity against 40 strains of Candida albicans at pH 5.8; (range is from 32 to 256); in short: as §3
Candida albicans [26] = assay: IIn vitro antifungal activity against 40 strains of Candida albicans at pH 7.2; minimum inhibitory concentration (range is from 16 to 256); in short: as §3

Chain of Lanosterol 14-alpha demethylase (P10613 whole entry): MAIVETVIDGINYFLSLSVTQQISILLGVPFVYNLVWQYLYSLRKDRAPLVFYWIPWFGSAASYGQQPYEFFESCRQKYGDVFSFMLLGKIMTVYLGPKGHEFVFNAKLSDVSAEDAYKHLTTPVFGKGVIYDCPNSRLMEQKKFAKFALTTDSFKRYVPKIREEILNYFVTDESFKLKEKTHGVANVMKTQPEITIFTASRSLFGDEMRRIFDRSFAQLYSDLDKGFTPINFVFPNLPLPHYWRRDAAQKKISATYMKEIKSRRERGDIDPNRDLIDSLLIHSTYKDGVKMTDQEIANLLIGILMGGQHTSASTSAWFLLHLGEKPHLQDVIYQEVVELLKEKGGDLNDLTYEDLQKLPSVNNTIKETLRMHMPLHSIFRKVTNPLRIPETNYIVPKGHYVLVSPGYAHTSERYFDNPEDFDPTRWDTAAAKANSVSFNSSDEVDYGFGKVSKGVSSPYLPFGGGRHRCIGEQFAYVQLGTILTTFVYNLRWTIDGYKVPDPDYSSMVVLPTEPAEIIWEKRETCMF

O=[N+]([O-])c1ccc(-c2c[nH]cc2[C@@H](c2ccc(Cl)cc2Cl)n2ccnc2)cc1
Resistance (Candida albicans [1]): 0% | Range (Candida [2]): 256 µg/mL | MIC (Candida albicans [3]): 14.7 µg/mL (≈ 35.6 µM) | MIC50 (Candida albicans [3]): 8 µg/mL (≈ 19.4 µM) | MIC90 (Candida albicans [3]): 8 µg/mL (≈ 19.4 µM) | MIC (Candida [4]): 56 µg/mL (≈ 136 µM) | MIC50 (Candida [4]): 32 µg/mL (≈ 77.4 µM) | MIC90 (Candida [4]): 128 µg/mL (≈ 310 µM) | Range (Candida [5]): 128 µg/mL | Range (Candida albicans [6]): 256 µg/mL | Resistance (Candida albicans [7]): 0% | MIC (Candida [8]): 133 µg/mL (≈ 323 µM) | MIC50 (Candida [8]): 128 µg/mL (≈ 310 µM) | MIC90 (Candida [8]): 256 µg/mL (≈ 619 µM) | Resistance (Candida [9]): 0% | Resistance (Candida [10]): 0% | Range (Candida albicans [11]): 128 µg/mL | Ratio [12]: 1.5 | MIC (Candida albicans [13]): 15 µg/mL (≈ 36.4 µM) | MIC50 (Candida albicans [13]): 8 µg/mL (≈ 19.4 µM) | MIC90 (Candida albicans [13]): 8 µg/mL (≈ 19.4 µM)

Clc1ccc(-c2c[nH]cc2[C@H](c2ccc(Cl)cc2Cl)n2ccnc2)cc1
Resistance (Candida albicans [14]): 0% | MIC (Candida [15]): 5.01 µg/mL (≈ 12.4 µM) | MIC50 (Candida [15]): 8 µg/mL (≈ 19.9 µM) | MIC90 (Candida [15]): 8 µg/mL (≈ 19.9 µM) | Range (Candida [16]): 8 µg/mL | Resistance (Candida [17]): 0% | Range (Candida albicans [18]): 32 µg/mL | Resistance (Candida albicans [19]): 0% | MIC (Candida albicans [20]): 2.14 µg/mL (≈ 5.31 µM) | MIC50 (Candida albicans [20]): 2 µg/mL (≈ 4.97 µM) | MIC90 (Candida albicans [20]): 4 µg/mL (≈ 9.93 µM) | MIC (Candida [8]): 6 µg/mL (≈ 14.9 µM) | MIC50 (Candida [8]): 8 µg/mL (≈ 19.9 µM) | MIC90 (Candida [8]): 64 µg/mL (≈ 159 µM) | Range (Candida [8]): 64 µg/mL | Range (Candida albicans [21]): 8 µg/mL | Resistance (Candida [22]): 0% | Ratio [12]: 0.8 | MIC (Candida albicans [23]): 3.6 µg/mL (≈ 8.94 µM) | MIC50 (Candida albicans [23]): 1 µg/mL (≈ 2.48 µM) | MIC90 (Candida albicans [23]): 2 µg/mL (≈ 4.97 µM)

Oc1ccc(-c2c[nH]cc2[C@@H](c2ccc(Cl)cc2Cl)n2ccnc2)cc1
Resistance (Candida albicans [1]): 26% | Range (Candida [24]): >256 µg/mL | MIC (Candida albicans [3]): 77.8 µg/mL (≈ 202 µM) | MIC50 (Candida albicans [3]): 16 µg/mL (≈ 41.6 µM) | MIC90 (Candida albicans [3]): 256 µg/mL (≈ 666 µM) | MIC (Candida [4]): 256 µg/mL (≈ 666 µM) | MIC50 (Candida [4]): 256 µg/mL (≈ 666 µM) | MIC90 (Candida [4]): 256 µg/mL (≈ 666 µM) | Range (Candida [4]): 256 µg/mL | Resistance (Candida albicans [7]): 0% | MIC (Candida [8]): 128 µg/mL (≈ 333 µM) | MIC50 (Candida [8]): > 256 µg/mL | MIC90 (Candida [8]): > 256 µg/mL | Resistance (Candida [9]): 0% | Range (Candida albicans [25]): 256 µg/mL | Resistance (Candida [10]): 67% | Ratio [12]: 26 | MIC (Candida albicans [13]): 150 µg/mL (≈ 390 µM) | MIC50 (Candida albicans [13]): 32 µg/mL (≈ 83.3 µM) | MIC90 (Candida albicans [13]): 128 µg/mL (≈ 333 µM) | Range (Candida albicans [26]): 256 µg/mL
